According to ChEMBL document CHEMBL1128214, “Structure-based design of sulfonamide-substituted non-peptidic HIV protease inhibitors” (J Med Chem, 1995):

Assays:
[1] = tested on: Human immunodeficiency virus 1; test: Antiviral potency of compound determined against human immunodeficiency virus type 1; type: functional, organism-based
In short: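 Antiviral activity measured in MT4 cells acutely infected with HIV-1 IIIB; potency reported as IC50.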

[2] = target: Human immunodeficiency virus type 1 protease (Human immunodeficiency virus 1, UniProt Q72874); test: Inhibitory activity against HIV-1 protease
[3] = The steady-state volume of distribution was determined in an aqueous sodium hydroxide solution adjusted to pH 10 at 2.5 mg/kg administered intravenously dosage in rats; type: ADME, organism-based; set-up: dose 2.5 mg/kg, route intravenous; conditions: rat, in vivo, iv, read-out: Vss
In short: (§1)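 Plasma concentration–time data were analysed by noncompartmental methods. The […] (β) and half-life were estimated, and total body clearance and steady-state volume of distribution were calculated. Values are mean ± SD.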

[4] = The total body administered intravenously in dog; type: ADME, organism-based, Canis lupus familiaris; conditions: in vivo, iv, read-out: Vss; in short: as §1
[5] = Bioavailability (F) was determined in an aqueous sodium hydroxide solution adjusted to pH 10 at 5 mg/kg dosage administered perorally in rats; type: ADME, organism-based; conditions: eutheria, in vivo, po
In short: (§2)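 Single oral dose given as an aqueous sodium hydroxide solution adjusted to pH 10. Plasma concentrations were followed over time. Cmax, tmax and bioavailability (F) were calculated from the time-course data by noncompartmental analysis. Values are mean ± SD.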

[6] = The half life time estimated was determined in an aqueous sodium hydroxide solution adjusted to pH 10 at 5 mg/kg dosage administered intravenously in dog; type: ADME, organism-based; set-up: dose 5 mg/kg, route intravenous; conditions: in vivo, iv; in short: as §1
[7] = Time of maximum concentration was determined in an aqueous sodium hydroxide solution adjusted to pH 10 at 5 mg/kg dosage administered perorally in rats; type: ADME, organism-based; set-up: dose 5 mg/kg, route oral; conditions: rat, in vivo, po; in short: as §2
[8] = The half life time estimated was determined in an aqueous sodium hydroxide solution adjusted to pH 10 at 2.5 mg/kg dosage administered intravenously in rats; type: ADME, organism-based; set-up: dose 2.5 mg/kg, route intravenous; conditions: rat, in vivo, iv; in short: as §1
[9] = Time of maximum concentration was determined in an aqueous sodium hydroxide solution adjusted to pH 10 at 10 mg/kg dosage administered perorally in dog; type: ADME, organism-based, Canis lupus familiaris; set-up: dose 10 mg/kg, route oral; conditions: in vivo, po; in short: as §2
[10] = Maximum concentration was determined in an aqueous sodium hydroxide solution adjusted to pH 10 at 5 mg/kg dosage administered perorally in rats; type: ADME, organism-based; set-up: dose 5 mg/kg, route oral; conditions: rat, in vivo, po; in short: as §2
[11] = Bioavailability (F) was determined in an aqueous sodium hydroxide solution adjusted to pH 10 at 10 mg/kg dosage administered perorally in dog; type: ADME, organism-based; conditions: eutheria, in vivo, po; in short: as §2
[12] = Maximum concentration was determined in an aqueous sodium hydroxide solution adjusted to pH 10 at 10 mg/kg dosage administered perorally in dog; type: ADME, organism-based, Canis lupus familiaris; set-up: dose 10 mg/kg, route oral; conditions: in vivo, po; in short: as §2

In the case of `O=c1c2c(oc(O)c1C(c1cccc(NS(=O)(=O)c3ccccc3)c1)C1CC1)CCCCCC2` (stereo not drawn), the IC50 [1] is reported as 5 µM.
Work on `Cc1cccc(S(=O)(=O)Nc2cccc(C(c3c(O)c4c(oc3=O)CCCCCC4)C3CC3)c2)c1` (stereo not drawn) yielded a Ki [2] of 0.005 µM and an IC50 [1] of 4 µM.
Molecule `N#Cc1ccc(S(=O)(=O)Nc2cccc(C(c3c(O)c4c(oc3=O)CCCCCC4)C3CC3)c2)cc1` (stereo not drawn) has a Vd [3] of 0.11 L/kg, a Vd [4] of 0.084 L/kg and a bioavailability [5] of 41.9%. For the same molecule, the half-life [6] was 6.3 h, the Tmax [7] was 1 h and the half-life [8] was 3 h. For the same molecule, the Tmax [9] was 1 h, the Cmax [10] was 24.2 µM and the IC50 [1] was 1.5 µM. For the same molecule, the bioavailability [11] was 76.7% and the Cmax [12] was 156 µM.
For `Cc1ccccc1S(=O)(=O)Nc1cccc(C(c2c(O)c3c(oc2=O)CCCCCC3)C2CC2)c1` (stereo not drawn), the Ki [2] was 0.009 µM and the IC50 [1] was over 10 µM.
`Cc1ccc(S(=O)(=O)Nc2cccc(C(c3c(O)c4c(oc3=O)CCCCCC4)C3CC3)c2)cc1` (stereo not drawn) showed a Ki [2] of 0.003 µM and an IC50 [1] of 3.6 µM.
